From PubChem
STEP inh: inhibitors of human striatal-enriched phosphatase STEP | P54829 | recombinant STEP, OMFP fluorogenic substrate, fluorescence | inhibition, % at 20 µM | hit rate 0.25% among 360,000 | AID 588621;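 active = inhibition at 20 µM, scaled per plate between control wells, above about 37%, limit read from the data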
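Assay system: isolated STEP enzyme. Buffer or medium: pH 6.0 Bis-Tris with DTT and Tween 20. Also added: fluorogenic phosphatase substrate OMFP at 25 µM final. Dosing: 20 µM, 1% DMSO. Timing: 20 min reaction, room temperature, in the dark. Measured by: fluorescence intensity, excitation 480 nm, emission 540 nm. Evaluation: normalized % inhibition.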
Scp-1 inhibitor: inhibitors of human Scp-1 phosphatase | Q9GZU7 | Recombinant Scp1, phosphopeptide, malachite green phosphate absorbance | inhibition, % at 20 µM | hit rate 0.88% among 340,000;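 active = inhibition above about 50% at 20 µM, limit read from the data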
Target sequence (Q9GZU7 76-261 limits assumed): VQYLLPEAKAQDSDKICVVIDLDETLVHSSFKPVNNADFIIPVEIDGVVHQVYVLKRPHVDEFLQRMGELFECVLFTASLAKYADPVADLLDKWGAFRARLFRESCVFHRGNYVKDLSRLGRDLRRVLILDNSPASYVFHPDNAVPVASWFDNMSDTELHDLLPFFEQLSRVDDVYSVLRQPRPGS
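Material – SCP-1 phosphatase catalytic domain, residues 76-261 · Buffer or medium – Acidic Tris acetate buffer with magnesium and detergent · Also added – Phospho 17-mer peptide substrate · Compound – single 20 µM dose, 1% DMSO · Times – 45 min room-temperature reaction, 5 min colour, 30 min stabiliser · Technique – Phosphate-binding colour reagent, absorbance read at 630 nm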
FAS-TE inh: FAS thioesterase (human) inhibition; P49327; recombinant FAS-TE, OMFH fluorogenic substrate, fluorescence endpoint; inhibition, % at 15 µM; hit rate 0.67% among 360,000;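 active = compounds whose normalised, plate-corrected inhibition of enzyme fluorescence in the single-dose primary screen is 50% or more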
LMPTP block: blocks human LMPTP phosphatase | recombinant LMPTP-A, OMFP fluorogenic substrate, fluorescence intensity | inhibition, % at 20 µM | hit rate 0.22% among 360,000 | AID 651560;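 active = compounds that cut the enzyme signal by at least half of the control window in the single-dose screen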
Target sequence (P24666 whole entry, looked up): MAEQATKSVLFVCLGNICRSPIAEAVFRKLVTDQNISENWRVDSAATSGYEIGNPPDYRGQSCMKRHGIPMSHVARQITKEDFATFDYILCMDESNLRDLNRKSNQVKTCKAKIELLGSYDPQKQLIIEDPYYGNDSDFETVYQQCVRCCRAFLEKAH
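Assay system: LMPTP-A phosphatase enzyme | Input: 0.625 nM enzyme | Also added: Fluorogenic phosphatase substrate OMFP at 400 µM final | Compound dosing: One test concentration per compound, 20 µM, with 3% DMSO overall | Schedule: 50 min enzyme reaction at room temperature, protected from light | Signal: Fluorescence intensity | Benchmarks: no-enzyme and uninhibited controls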
SUMO1-SIM PPI: modulators of human SUMO1-mediated protein-protein interactions | AID 602429 | inhibition, % at 20 µM | P63165 | SUMO1 binding to a labelled peptide, TR-FRET, 1 h | hit rate 0.33% among 360,000; in the data active = inhibition above about 37%
Target sequence (P63165 whole entry, looked up): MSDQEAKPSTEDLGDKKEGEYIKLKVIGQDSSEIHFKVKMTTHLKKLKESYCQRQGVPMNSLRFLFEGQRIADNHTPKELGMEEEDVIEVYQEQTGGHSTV
FAS-TE inh conf: confirmation of human fatty acid synthase thioesterase inhibitors | inhibition, % at 15 µM | AID 624325 | recombinant FAS-TE, OMFH fluorogenic substrate, fluorescence | shares compounds with FAS-TE inh | hit rate 45% among 2,300;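 active = compounds inhibiting the enzyme by at least 50% at 15 µM in any one of the replicates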
A number is an active result; i = inactive; nt = no result shown. This is a sample that favours compounds with a hit; in the whole collection about 1.9% have one here.

SMILES	STEP inh	Scp-1 inhibitor	FAS-TE inh	LMPTP block	SUMO1-SIM PPI	FAS-TE inh conf
CC(C)CCNC(=O)C(=O)Nc1ccc2c(c1)N(S(=O)(=O)c1cccs1)CCC2	i	i	i	i	i	nt
CCCNC(=O)C1(C)CCN(Cc2ccc(-n3ccnc3)cc2)C1 (configuration not stated)	i	nt	i	i	i	nt
Cc1ccc(NC(=O)Cn2nc(-c3ccco3)ccc2=O)cc1Cl	i	i	50	i	i	i
O=C(Nc1ccc2c(c1)OCCO2)C(CCc1ccccc1)N1CCC(Cc2ccccc2)CC1 (configuration not stated)	i	nt	i	i	i	nt
O=C(Nc1ccc(F)cc1)c1nc(S(=O)(=O)Cc2ccccc2)ncc1Cl	i	i	57	i	i	58
O=[N+]([O-])c1c(NCCCO)cc(Sc2nc3ccccc3s2)c2nonc12	i	i	76.8	i	i	75.1
O=[N+]([O-])c1ccc(Nc2nc(N/N=C\c3ccc4c(c3)OCO4)nc(N3CCCCC3)n2)cc1	i	i	56	i	i	i
O=C(N/N=C/c1coc2ccc(Cl)cc2c1=O)c1cc(O)cc(O)c1	i	i	66.6	i	i	i
NC(=O)C1CCN(C(=O)CSc2nc(O)cc(=O)[nH]2)CC1	i	i	i	i	i	nt
COc1ccc(C(=O)c2cc([N+](=O)[O-])ccc2N2CCOCC2)cc1	i	i	i	i	i	nt
O=C(Nc1nc2ccccc2s1)c1ccc(N2CCCCC2)c([N+](=O)[O-])c1	i	i	54	i	i	i
CCCNC(=O)C1(C)CCCN(C(=O)CN2C(=O)c3ccccc3C2=O)C1 (configuration not stated)	i	nt	i	i	i	nt
CC(=O)O[C@H]1C(=O)[C@@]2(C)C([C@H](OC(=O)c3ccccc3)[C@]3(O)C[C@H](OC(=O)[C@H](O)[C@@H](NC(=O)c4ccccc4)c4ccccc4)C(C)=C1C3(C)C)[C@]1(OC(C)=O)CO[C@@H]1C[C@H]2O (some centres not stated)	i	i	52	i	i	i
CC(=O)Nc1nnc(SCC(=O)Nc2ccc3c(c2)OCCO3)s1	i	i	i	i	i	nt
CC(C)c1nc(SCC(=O)NCC2CCCO2)c2c(=O)n(C)c(=O)n(C)c2n1 (configuration not stated)	i	i	i	i	i	nt
COC(=O)[C@]1(Cc2ccccc2)N[C@H](c2ccc(-c3cc(C(C)=O)cs3)cc2)[C@@H]2C(=O)N(C)C(=O)[C@@H]21	i	i	i	i	i	nt
CCOC1=C2CN(S(=O)(=O)c3ccc(C)cc3)[C@H](c3cccc4ccccc34)C[C@H]2[C@H]2C(=O)N(c3ccccc3)C(=O)[C@H]2C1	i	nt	77.2	i	i	i
O=c1c2ccccc2c(C=Nc2ccc(S(=O)(=O)N3CCCCC3)cc2)c(O)n1-c1ccc(Cl)cn1	i	i	61	i	i	i
NC(=S)NN=C1c2cc(S(=O)(=O)N3CCOCC3)ccc2-c2ccc(S(=O)(=O)N3CCOCC3)cc21	i	i	i	i	i	nt
CN(CC(=O)Nc1ccccc1Cl)C(=O)COC(=O)c1cc([N+](=O)[O-])ccc1N1CCOCC1	i	i	i	i	i	nt
CCNc1nnc(CCn2nc(C)c(Br)c2C)s1	i	i	i	i	i	nt
O=C(Nc1nc(-c2cccc([N+](=O)[O-])c2)cs1)C(c1ccccc1)c1ccccc1	i	i	52	i	i	i
COc1ccc(/C=C(/NC(=O)c2ccc([N+](=O)[O-])cc2)C(=O)NCCCN(C)C)cc1	i	i	71	i	i	77
CCOC1=C2[C@H](c3ccccc3F)N(S(=O)(=O)c3ccc(C)cc3)C[C@H]2n2c(=O)n(-c3ccccc3)c(=O)n2C1	i	nt	75	i	i	i
Cc1ccc(COC(=O)c2nn(C)c(=O)c3ccccc23)cc1	i	i	i	i	i	nt
SMILES	STEP inh	Scp-1 inhibitor	FAS-TE inh	LMPTP block	SUMO1-SIM PPI	FAS-TE inh conf
CCS(=O)(=O)c1ncc(Cl)c(C(=O)Nc2ccc(S(=O)(=O)N(C)c3ccccc3)cc2)n1	i	i	i	i	i	nt
COC(=O)[C@@]1(C(C)C)N=C(c2cc(OC)c(OC)c(OC)c2)[C@]2(O1)C(=O)N(Cc1ccc(OC)cc1)c1ccc(Br)cc12	nt	nt	53	i	i	i
Cc1cccc(C)c1N1C(=O)CCC(C)(C)C1=O	i	i	i	i	i	nt
O=C(/C=C/c1cccs1)N1CCC2(CC1)Oc1ccc(Cl)cc1C(=O)C21CC(c2ccccc2)=NO1 (configuration not stated)	i	i	73	i	i	i
O=C(Nc1ccc(Cl)c(C(=O)N2CCOCC2)c1)c1ccccc1	i	i	i	i	i	nt
C=CCNC(=O)/C(=C\c1ccc(OC)cc1)NC(=O)c1ccc([N+](=O)[O-])cc1	i	i	76	i	i	83
COc1ccccc1N1CCN(C(=O)C(C)NC(=O)c2cccc([N+](=O)[O-])c2)CC1 (configuration not stated)	i	i	80.4	i	i	85.8
Cc1ccc(S(=O)(=O)Nc2cccc(-c3ccc(N4CCCCCC4)nn3)c2)c(C)c1	i	i	59	i	i	60
COc1cc(C(=O)COC(=O)c2cc([N+](=O)[O-])ccc2N2CCOCC2)ccc1OC(F)F	i	i	55	i	i	57
O=C(COC(=O)c1cc([N+](=O)[O-])ccc1N1CCOCC1)Nc1cccc(F)c1	i	i	90	i	i	93
Cc1ccccc1CS(=O)(=O)c1ncc(Cl)c(C(=O)Nc2ccc(F)cc2)n1	i	i	50	i	i	i
CC[C@]1(c2cccc(C)c2)C(=O)N(C(=O)OC)N1C(=O)OC	i	i	62.4	i	i	59.0
COc1ccc(-c2ccc3c(c2)S(=O)(=O)c2cccc(C(=O)N4CCN(c5c(Cl)cncc5Cl)CC4)c2C3=O)cc1OC	i	i	68	i	i	i
Cc1c([N+](=O)[O-])cc(S(=O)(=O)Nc2ccc(-c3ccc(N4CCCC4)nn3)cc2)cc1[N+](=O)[O-]	i	i	87	i	i	90
CCOC1=C2[C@H](c3ccccc3)N(S(=O)(=O)c3ccc(C)cc3)C(C(C)(C)C)[C@H]2n2c(=O)n(-c3ccccc3)c(=O)n2C1 (some centres not stated)	i	nt	89	i	i	i
Cc1cccc(CCN(C(=O)c2csnn2)C(C(=O)NC2CCCC2)c2ccco2)c1 (configuration not stated)	i	i	i	i	i	nt
COc1ccc(NS(=O)(=O)c2ccc(N3CCOCC3)c(N)c2)cc1	i	i	i	i	i	nt
CN1CCN(C(=S)NC(=O)c2ccc(S(=O)(=O)N3CCOCC3)cc2)CC1	i	i	i	i	i	nt
COc1ccccc1-c1nnc(SCC(=O)Nc2ccc(S(N)(=O)=O)cc2)n1C	i	i	i	i	i	nt
